Values joined by “and” are separate entries in the source; they are usually repeats but may differ in a detail not shown here. Equal entries are not always repeated.
Tested on: Fibroblast
Assay: Multiplex assay against human fibroblast
Assay type: toxicity, cell-based
Procedure, shortened: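 Per cents of healthy-nucleus cells form the tubulin, mitochondrial-mass and membrane-permeability phenotype values. Live cells were stained at seeding with Hoechst33342, BioTracker Green Microtubule Cytoskeleton Dye, MitoTracker Red and Annexin V Alexa Fluor 680. After compound addition they were imaged on a CQ1 microscope at 37°C and 5% CO2, and CellPathfinder machine-learning gating split them into Hoechst high-intensity objects or normal cells, normal cells into healthy, pyknosed or fragmented nuclei, and pyknosed cells into mitotic or apoptotic.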

[1] = 12 h, 1 µM, compound concentration 1 uM
[2] = 12 h, 10 µM, compound concentration 10 uM
[3] = 24 h, 1 µM, compound concentration 1 uM
[4] = 24 h, 10 µM, compound concentration 10 uM
[5] = 48 h, 1 µM, compound concentration 1 uM
[6] = 48 h, 10 µM, compound concentration 10 uM

SMILES: Cc1ccc(OCC(O)C(C)NC(C)C)c2c1CCC2.Cl (stereo not given)
- Population Apoptotic (%) [1]: 36% and 28%
- Population Fragmented Nuclei (%) [1]: 10% and 17%
- Population Healthy Nuclei (%) [1]: 68% and 55%
- Population Hoechst High Intensity Objects (%) [1]: 0% and 9%
- Population Membrane Permeable-Phenotype (%) [1]: 0% and 4%
- Population Mitochondria Different-Phenotype (%) [1]: 3% and 7%
- Population Mitotic Cells (%) [1]: 63% and 71%
- Population Normal (%) [1]: 99% and 90%
- Population Pyknosed Nuclei (%) [1]: 20% and 27%
- Population Tubulin-Different-Phenotype (%) [1]: 26% and 50%
- Total Cell Count [1]: 159 and 210
- Population Apoptotic (%) [2]: 47% and 25%
- Population Fragmented Nuclei (%) [2]: 39% and 33%
- Population Healthy Nuclei (%) [2]: 47% and 50%
- Population Hoechst High Intensity Objects (%) [2]: 1% and 2%
- Population Membrane Permeable-Phenotype (%) [2]: 0% and 7%
- Population Mitochondria Different-Phenotype (%) [2]: 12% and 17%
- Population Mitotic Cells (%) [2]: 52% and 74%
- Population Normal (%) [2]: 98% and 97%
- Population Pyknosed Nuclei (%) [2]: 12% and 16%
- Population Tubulin-Different-Phenotype (%) [2]: 52% and 54%
- Total Cell Count [2]: 138 and 168
- Population Apoptotic (%) [3]: 57% and 20%
- Population Fragmented Nuclei (%) [3]: 11% and 27%
- Population Healthy Nuclei (%) [3]: 74% and 46%
- Population Hoechst High Intensity Objects (%) [3]: 0% and 15%
- Population Membrane Permeable-Phenotype (%) [3]: 4% and 1%
- Population Mitochondria Different-Phenotype (%) [3]: 5% and 8%
- Population Mitotic Cells (%) [3]: 42% and 80%
- Population Normal (%) [3]: 100% and 84%
- Population Pyknosed Nuclei (%) [3]: 13% and 26%
- Population Tubulin-Different-Phenotype (%) [3]: 30% and 52%
- Total Cell Count [3]: 154 and 201
- Population Apoptotic (%) [4]: 35% and 36%
- Population Fragmented Nuclei (%) [4]: 39% and 35%
- Population Healthy Nuclei (%) [4]: 49% and 50%
- Population Hoechst High Intensity Objects (%) [4]: 1% and 5%
- Population Membrane Permeable-Phenotype (%) [4]: 1% and 4%
- Population Mitochondria Different-Phenotype (%) [4]: 13% and 14%
- Population Mitotic Cells (%) [4]: 64% and 63%
- Population Normal (%) [4]: 98% and 94%
- Population Pyknosed Nuclei (%) [4]: 11% and 13%
- Population Tubulin-Different-Phenotype (%) [4]: 63% and 65%
- Total Cell Count [4]: 151 and 168
- Population Apoptotic (%) [5]: 64% and 34%
- Population Fragmented Nuclei (%) [5]: 16% and 37%
- Population Healthy Nuclei (%) [5]: 71% and 42%
- Population Hoechst High Intensity Objects (%) [5]: 4% and 11%
- Population Membrane Permeable-Phenotype (%) [5]: 0% and 5%
- Population Mitochondria Different-Phenotype (%) [5]: 1% and 8%
- Population Mitotic Cells (%) [5]: 35% and 65%
- Population Normal (%) [5]: 95% and 88%
- Population Pyknosed Nuclei (%) [5]: 11% and 20%
- Population Tubulin-Different-Phenotype (%) [5]: 23% and 60%
- Total Cell Count [5]: 155 and 196
- Population Apoptotic (%) [6]: 71% and 60%
- Population Fragmented Nuclei (%) [6]: 35% and 39%
- Population Healthy Nuclei (%) [6]: 50%
- Population Hoechst High Intensity Objects (%) [6]: 1% and 7%
- Population Membrane Permeable-Phenotype (%) [6]: 0% and 5%
- Population Mitochondria Different-Phenotype (%) [6]: 9% and 10%
- Population Mitotic Cells (%) [6]: 28% and 40%
- Population Normal (%) [6]: 98% and 92%
- Population Pyknosed Nuclei (%) [6]: 13% and 10%
- Population Tubulin-Different-Phenotype (%) [6]: 68% and 63%
- Total Cell Count [6]: 155 and 157

SMILES: CCn1c(-c2ccncc2)cc2c1CCNC2=O
- Population Apoptotic (%) [1]: 13.79% and 16.67%
- Population Fragmented Nuclei (%) [1]: 13.56% and 3.83%
- Population Healthy Nuclei (%) [1]: 70.06% and 79.78%
- Population Hoechst High Intensity Objects (%) [1]: 0%
- Population Membrane Permeable-Phenotype (%) [1]: 2.42% and 2.74%
- Population Mitochondria Different-Phenotype (%) [1]: 8.06% and 6.85%
- Population Mitotic Cells (%) [1]: 86.21% and 83.33%
- Population Normal (%) [1]: 100%
- Population Pyknosed Nuclei (%) [1]: 16.38% and 16.39%
- Population Tubulin-Different-Phenotype (%) [1]: 12.9% and 11.64%
- Total Cell Count [1]: 177 and 183
- Population Healthy Nuclei (%) [2]: 69.44% and 89.58%
- Population Hoechst High Intensity Objects (%) [2]: 0%
- Population Membrane Permeable-Phenotype (%) [2]: 6.4% and 2.91%
- Population Mitochondria Different-Phenotype (%) [2]: 11.2% and 12.79%
- Population Mitotic Cells (%) [2]: 88.89% and 60%
- Population Normal (%) [2]: 100%
- Population Pyknosed Nuclei (%) [2]: 15% and 7.81%
- Population Tubulin-Different-Phenotype (%) [2]: 12% and 12.79%
- Total Cell Count [2]: 180 and 192
- Population Apoptotic (%) [3]: 19.51% and 13.16%
- Population Healthy Nuclei (%) [3]: 62.05% and 74.05%
- Population Hoechst High Intensity Objects (%) [3]: 0%
- Population Membrane Permeable-Phenotype (%) [3]: 4.96% and 1.46%
- Population Mitochondria Different-Phenotype (%) [3]: 7.44% and 7.3%
- Population Mitotic Cells (%) [3]: 80.49% and 86.84%
- Population Normal (%) [3]: 100%
- Population Pyknosed Nuclei (%) [3]: 21.03% and 20.54%
- Population Tubulin-Different-Phenotype (%) [3]: 16.53% and 14.6%
- Total Cell Count [3]: 195 and 185
- Population Healthy Nuclei (%) [4]: 70.39% and 84.97%
- Population Hoechst High Intensity Objects (%) [4]: 0%
- Population Membrane Permeable-Phenotype (%) [4]: 7.14% and 3.66%
- Population Mitochondria Different-Phenotype (%) [4]: 6.35% and 12.8%
- Population Mitotic Cells (%) [4]: 92.86% and 57.69%
- Population Normal (%) [4]: 100%
- Population Pyknosed Nuclei (%) [4]: 15.64% and 13.47%
- Population Tubulin-Different-Phenotype (%) [4]: 10.32% and 17.07%
- Total Cell Count [4]: 179 and 193
- Population Apoptotic (%) [5]: 33.33%
- Population Fragmented Nuclei (%) [5]: 17.79% and 7.69%
- Population Healthy Nuclei (%) [5]: 75% and 86.54%
- Population Hoechst High Intensity Objects (%) [5]: 0%
- Population Membrane Permeable-Phenotype (%) [5]: 3.85% and 5%
- Population Mitotic Cells (%) [5]: 66.67%
- Population Normal (%) [5]: 100%
- Population Pyknosed Nuclei (%) [5]: 7.21% and 5.77%
- Population Tubulin-Different-Phenotype (%) [5]: 23.08% and 22.22%
- Total Cell Count [5]: 208
- Population Apoptotic (%) [6]: 11.76% and 35.14%
- Population Fragmented Nuclei (%) [6]: 16.11% and 6.99%
- Population Healthy Nuclei (%) [6]: 65% and 73.12%
- Population Hoechst High Intensity Objects (%) [6]: 0%
- Population Membrane Permeable-Phenotype (%) [6]: 0% and 11.03%
- Population Mitochondria Different-Phenotype (%) [6]: 20.51% and 11.76%
- Population Mitotic Cells (%) [6]: 88.24% and 64.86%
- Population Normal (%) [6]: 100%
- Population Pyknosed Nuclei (%) [6]: 18.89% and 19.89%
- Population Tubulin-Different-Phenotype (%) [6]: 6.84% and 18.38%
- Total Cell Count [6]: 180 and 186

SMILES: O=C(NCC(=O)N1CC[C@H](N[C@H]2CC[C@@](O)(c3ccc(-c4ncccn4)cn3)CC2)C1)c1cccc(C(F)(F)F)c1 [PF-4136309]
- Population Apoptotic (%) [1]: 53% and 22%
- Population Fragmented Nuclei (%) [1]: 13% and 25%
- Population Healthy Nuclei (%) [1]: 63% and 52%
- Population Hoechst High Intensity Objects (%) [1]: 2% and 5%
- Population Mitochondria Different-Phenotype (%) [1]: 4% and 7%
- Population Mitotic Cells (%) [1]: 46% and 77%
- Population Normal (%) [1]: 97% and 94%
- Population Pyknosed Nuclei (%) [1]: 23% and 21%
- Population Tubulin-Different-Phenotype (%) [1]: 28% and 60%
- Total Cell Count [1]: 142 and 152
- Population Apoptotic (%) [2]: 60% and 25%
- Population Fragmented Nuclei (%) [2]: 18% and 24%
- Population Healthy Nuclei (%) [2]: 69% and 52%
- Population Hoechst High Intensity Objects (%) [2]: 2% and 5%
- Population Membrane Permeable-Phenotype (%) [2]: 0% and 4%
- Population Mitochondria Different-Phenotype (%) [2]: 11% and 6%
- Population Mitotic Cells (%) [2]: 40% and 75%
- Population Normal (%) [2]: 97% and 94%
- Population Pyknosed Nuclei (%) [2]: 12% and 23%
- Population Tubulin-Different-Phenotype (%) [2]: 46% and 44%
- Total Cell Count [2]: 210 and 128
- Population Apoptotic (%) [3]: 61% and 45%
- Population Fragmented Nuclei (%) [3]: 14% and 33%
- Population Healthy Nuclei (%) [3]: 60% and 52%
- Population Hoechst High Intensity Objects (%) [3]: 2% and 4%
- Population Mitochondria Different-Phenotype (%) [3]: 4% and 1%
- Population Mitotic Cells (%) [3]: 38% and 55%
- Population Normal (%) [3]: 97% and 95%
- Population Pyknosed Nuclei (%) [3]: 25% and 14%
- Population Tubulin-Different-Phenotype (%) [3]: 32% and 52%
- Total Cell Count [3]: 139 and 148
- Population Apoptotic (%) [4]: 36% and 30%
- Population Fragmented Nuclei (%) [4]: 15% and 29%
- Population Healthy Nuclei (%) [4]: 72% and 48%
- Population Hoechst High Intensity Objects (%) [4]: 3% and 2%
- Population Membrane Permeable-Phenotype (%) [4]: 0% and 6%
- Population Mitochondria Different-Phenotype (%) [4]: 10% and 4%
- Population Mitotic Cells (%) [4]: 63% and 70%
- Population Normal (%) [4]: 96% and 97%
- Population Pyknosed Nuclei (%) [4]: 11% and 22%
- Population Tubulin-Different-Phenotype (%) [4]: 34% and 52%
- Total Cell Count [4]: 203 and 139
- Population Apoptotic (%) [5]: 58% and 50%
- Population Fragmented Nuclei (%) [5]: 26% and 36%
- Population Healthy Nuclei (%) [5]: 49%
- Population Hoechst High Intensity Objects (%) [5]: 2% and 4%
- Population Membrane Permeable-Phenotype (%) [5]: 2% and 7%
- Population Mitochondria Different-Phenotype (%) [5]: 2% and 4%
- Population Mitotic Cells (%) [5]: 41% and 50%
- Population Normal (%) [5]: 97% and 95%
- Population Pyknosed Nuclei (%) [5]: 24% and 13%
- Population Tubulin-Different-Phenotype (%) [5]: 27% and 46%
- Total Cell Count [5]: 149 and 137
- Population Apoptotic (%) [6]: 47% and 63%
- Population Fragmented Nuclei (%) [6]: 18% and 31%
- Population Healthy Nuclei (%) [6]: 72% and 52%
- Population Hoechst High Intensity Objects (%) [6]: 6%
- Population Membrane Permeable-Phenotype (%) [6]: 0% and 6%
- Population Mitochondria Different-Phenotype (%) [6]: 15% and 6%
- Population Mitotic Cells (%) [6]: 52% and 36%
- Population Normal (%) [6]: 93%
- Population Pyknosed Nuclei (%) [6]: 9% and 15%
- Population Tubulin-Different-Phenotype (%) [6]: 47% and 54%
- Total Cell Count [6]: 195 and 129
